ALR inh: blocks human ALR sulfhydryl oxidase activity; P55789; purified ALR, DTT oxidation, H2O2 HRP-luminol luminescence; inhibition, % (no concentration beside the values); 3.8% of 290,000 active; AID 485317;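 active = mean replicate inhibition above about 79%, with every replicate also reaching it, limit read from the data; inconclusive = only one of the two criteria met; inactive = mean below limit and not every replicate reaching it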
Target sequence (P55789 whole entry, looked up): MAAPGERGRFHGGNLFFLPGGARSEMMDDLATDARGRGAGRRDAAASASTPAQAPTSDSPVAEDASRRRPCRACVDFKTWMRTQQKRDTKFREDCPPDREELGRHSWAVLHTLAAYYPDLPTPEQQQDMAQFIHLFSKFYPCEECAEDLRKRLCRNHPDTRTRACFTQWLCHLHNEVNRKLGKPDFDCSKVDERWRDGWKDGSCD
T cell HTS: modulates CD8 T cell binding to vesicles; 2C CD8+ T cell-vesicle binding, flow cytometry; hits give low values; response (vesicle binding), % at 7 µM; 0.068% of 330,000 active; AID 2052;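 active = response, share of CD8 T cells binding vesicles, and their 90th percentile fluorescence all below set limits, cut at about 80% in these data, passing the limit was not always enough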;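 also: values below 100% mean blocked vesicle binding to the CD8+ T cells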
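Material: murine 2C transgenic CD8+ T lymphocytes / Also added: QL9-peptide-loaded Drosophila micro-vesicles bearing Ld, ICAM-1 and B7-1 / Schedule: binding step 1.5 h, 37 °C, antibody labelling 20 min, ice / Signal: flow cytometry, PE anti-B7-1 (FL2) versus Alexa647 anti-CD8 (FL8), PFA-fixed / Evaluation: percent CD8+ FL2 mean versus row control / Benchmarks: naked versus QL9-loaded vesicles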
N-glyco inh: blocks N-linked glycosylation in D54 reporter cells; D54 ERlucT glycosylation luciferase reporter, 24 h; percent of 100 nM tunicamycin response; reporter increase, % at 12.5 µM; 0.23% of 360,000 active; AID 588692;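 active = mean luciferase reporter signal, scaled so untreated is 0 and the glycosylation-blocking control 100, at or above a set limit in every replicate; inconclusive = mean reaches the limit but not every replicate does; inactive = mean below the limit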;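 also: luciferase carries N-glycosylation sites so blocking glycosylation raises the light; 0% = median of neutral control wells and 100% = median of 100 nM tunicamycin wells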
* hit, by the source's call; i = inactive; ? = inconclusive; / = not tested or not shown. Many of the other results were omitted from the sample, so hits are more common in it than they were.

SMILES	ALR inh	T cell HTS	N-glyco inh
C[C@@H]1CN([C@@H](C)CO)S(=O)(=O)c2ccc(C#Cc3cccc(F)c3)cc2O[C@@H]1CN(C)CC1CC1	/	/	-6
O=C(O)C(c1ccccc1)N1C(=O)/C(=C\c2ccc(O)c(O)c2)SC1=S (stereo not given)	99*	284	-1
CCSc1nnc(-c2cc(Br)ccc2N=Cc2c(C)[nH]n(-c3ccccc3)c2=O)c(=O)[nH]1	11	148	3
Clc1ccc(-c2nc3ncccn3c2Nc2ccc3c(c2)OCO3)cc1	0	144	1
COc1ccc(/C=N/OC(=O)c2ccc(Cl)cc2)c(Cl)c1OC	-1	196	0
CCOc1ccc(/C=N/NC(=O)C2(O)c3ccccc3-c3ccccc32)cc1	-5	307	1
CCOc1cc(/C=C2/SC(=S)N(CC(=O)O)C2=O)ccc1OC(=O)c1cccs1	/	437	2
CCOC(=O)Nc1ccc(Oc2ccccc2)cc1	-24	720	1
O=S(=O)(Nc1nc2c(s1)CCCC2)c1ccc2ccccc2c1	48	178	0
O=c1c(-c2ccco2)[n+]([O-])c2ccccc2n1OCc1c(F)cccc1F	50	213	-2
Cc1ccc(C)c(-n2ccnc2SCC(=O)Nc2cccc(S(=O)(=O)NC3=NCCC3)c2)c1	-4	452	-1
Cc1cc(=O)[nH]c(SCC(=O)Nc2ccc(S(N)(=O)=O)cc2)n1	99*	186	-1
COc1cc(NC(=O)CN2C(=O)C(c3ccccc3)=NC2(C)C)cc(OC)c1	97*	478	9
CCOC(=O)Cc1c(C)nc2c(-c3cccc(Br)c3)cnn2c1C	4	365	5
OC[C@@H]1CN(Cc2ccc(Cl)cc2)C[C@H](n2cnc3c(NCc4ccc(F)cc4)ncnc32)O1	/	/	-1
CC(C)[C@H](NC(=O)c1ccco1)C(=O)OCC(=O)c1ccc2c(c1)NC(=O)CO2	100*	171	3
CCC(=O)Nc1nc(C)c(-c2csc(Nc3ccc(C(=O)O)cc3)n2)s1	/	/	0
CCN(CC)c1ccc(C(=O)N/N=C(\C)c2ccc(O)cc2)cc1	94*	215	-1
C(=N\Nc1nc2ccccc2[nH]1)/c1ccncc1	98*	407	-5
Cc1nc([N+](=O)[O-])c(Br)n1CC(=O)c1ccc(Cl)cc1	97*	744	6
O=C(CSc1nc2c(c(=O)n1-c1ccc(Br)cc1)SCC2)Nc1nccs1	99*	453	8
c1ccc(C2Nc3ccccc3C3OCCCC23)cc1 (stereo not given)	99*	573	2
Cc1[nH]c(=S)c(C#N)c(C)c1CCC#N	-8	443	2
CC1(C)Nc2ccccc2N(Cc2ccc([N+](=O)[O-])cc2)C1=O	96*	201	-2
CC(=O)OC1(C)C=Cc2ccccc2C1=NS(=O)(=O)c1ccccc1 (stereo not given)	/	/	3
SMILES	ALR inh	T cell HTS	N-glyco inh
O=C(O)c1ccccc1SCc1ccc2c(c1)OCO2	-2	i	-2
CC(=O)c1cccc(NC(=S)NNC(=O)c2ccc(C)c([N+](=O)[O-])c2)c1	63	368	-2
COc1ccc(O)c(/C=C(\C#N)C(=O)Nc2cccnc2)c1	98*	272	3
O=C(N[C@H]1c2ccccc2C[C@H]1O)[C@H]1O[C@@H](n2ccc(=O)[nH]c2=O)[C@H](O)[C@@H]1O	/	/	3
Cc1cc(NC(=O)CSc2ccc(-c3nc4cc(C)c(C)cc4[nH]3)cn2)no1	37	195	44*
C/C(=N/NC(=O)CNC(=O)C(c1ccccc1)c1ccccc1)c1ccco1	/	710	-1
Cc1ccc(/C=N/Nc2ccc(C(=O)O)cc2)s1	99*	511	-19
CCn1cc(C(=O)Nc2ccccc2C(=O)OC)cn1	-17	404	2
Cc1ccc(-c2cc(C(=O)NCCCN3CCOCC3)no2)cc1	-2	349	-4
CCN(CC)c1ccc(NC(=O)c2cnc3ccccn3c2=O)c(C)c1	99*	389	-3
CCN(CC)c1ccc(NC(=O)COC(=O)CCC(=O)c2cccs2)cc1	99*	620	0
CS(=O)(=O)c1nc(S(=O)(=O)c2ccc(Cl)cc2)c(N2CCOCC2)s1	1	295	-8
C[C@H]1CNC(=O)c2c(C(=O)Nc3ccc(CNC(=O)OC(C)(C)C)cc3)ncn21	/	/	-5
CCOC(=O)C1=C(COC(=O)C2CC(=O)N(c3ccc(C)cc3)C2)NC(=O)NC1C (stereo not given)	-39	332	0
CC(C)(C)NC(=O)/C(=C/c1ccco1)c1ccccc1	90*	329	2
O=C(CSc1nc(O)cc(=O)n1-c1ccccc1)Nc1ccc(Br)cn1	44	263	1
COc1ccccc1N(C1=NCCCS1)S(=O)(=O)c1ccc(C(C)(C)C)cc1	-4	209	-9
NC(=O)c1cc(S(=O)(=O)N2CCOCC2)ccc1N1CCCC1	-5	143	/
CC(C)OCCCNC(=O)COCC(=O)Nc1ccc(OCCc2ccccc2)cc1	/	186	0
Cc1cccc(-c2nc(CS(=O)CC(=O)N3CCc4ccccc4C3)c(C)o2)c1 (stereo not given)	/	70	3
O=C(CSc1n[nH]c(-c2ccccc2O)n1)NC1CCCCC1	26	251	0
CN(C)CCCn1c2c(c(SCC(=O)Nc3cccc4ccccc34)nc1=O)CCC2	72	347	-8
Cc1ccc(-c2nc(CS(=O)CC(=O)NCCN3CCOCC3)c(C)o2)cc1 (stereo not given)	99*	347	2
COc1ccc(N2CCN(C(CNC(=O)C(=O)NCc3ccncc3)c3ccco3)CC2)cc1 (stereo not given)	?	190	-2
CCc1ccccc1N(CC(=O)N1CCN(c2ccccc2)CC1)S(C)(=O)=O	98*	317	-3
SMILES	ALR inh	T cell HTS	N-glyco inh
O=C(Nc1ccccc1C(=O)Nc1ccccc1C(=O)O)c1ccccc1	97*	284	-3
Nc1cc2c3c(cccc3c1)C(=O)N(CCN1CCCC1)C2=O	3	216	?
COc1ccccc1-n1cnnc1SCc1csc(-c2ccccc2)n1	-13	202	-1
COc1ccc2c(c1)c(C(=O)O)c(C)n2-c1ccc(Cl)cc1	-18	999	1
Cc1ccc(C2NC(c3ccc(C)cc3)C(C)C(=O)C2C)cc1 (stereo not given)	-22	559	1
CCOC(=O)N1CCN(C(=O)CNC(=O)c2nn(-c3ccc(OC)c(Cl)c3)c(=O)c3ccccc23)CC1	-5	380	-2
CCOC(=O)C1CCN(C(=O)CCCn2nc(CC)n3c(cc4occc43)c2=O)CC1	5	562	0
COCCNC(=O)C1(C)CCCN(Cc2cc(C)ccc2C)C1 (stereo not given)	/	/	-2
COc1ccc(OCC(=O)N2CCC3(CC2)CC(=O)c2ccccc2O3)cc1	-3	507	-4
Cc1cc(-c2n[nH]c(=S)n2/N=C/c2cccc(O)c2)n[nH]1	96*	234	3
COCCn1c(SCC(=O)Nc2cc(C)on2)nc2c(c1=O)SCC2	-4	384	4
Cc1ccc(NC(=O)CSc2nc3ccccc3nc2N2CCCC2)cc1	-16	399	-12
CC(=O)N1CCN(c2ccc(NCc3cccs3)cc2)CC1	99*	307	4
